Assay outcomes from PubChem.
The list is not random: actives were taken first. Their share in the collection is about 1.6%.
FLuc inh counter = firefly luciferase enzyme inhibitors, primary screen, artefact control for luciferase-based inhibitor screens, biochemical, luminescence, ATPLite | 200,000 compounds, 1.5% hits | 10 min | Luciferin 4-monooxygenase (Photinus pyralis), P08659 | AID 1006, 2008 | inhibition, % at 10 µM;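 active means inhibition above about 50% when tested at 10 µM, limit read from the data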
Target sequence (P08659 whole entry, looked up): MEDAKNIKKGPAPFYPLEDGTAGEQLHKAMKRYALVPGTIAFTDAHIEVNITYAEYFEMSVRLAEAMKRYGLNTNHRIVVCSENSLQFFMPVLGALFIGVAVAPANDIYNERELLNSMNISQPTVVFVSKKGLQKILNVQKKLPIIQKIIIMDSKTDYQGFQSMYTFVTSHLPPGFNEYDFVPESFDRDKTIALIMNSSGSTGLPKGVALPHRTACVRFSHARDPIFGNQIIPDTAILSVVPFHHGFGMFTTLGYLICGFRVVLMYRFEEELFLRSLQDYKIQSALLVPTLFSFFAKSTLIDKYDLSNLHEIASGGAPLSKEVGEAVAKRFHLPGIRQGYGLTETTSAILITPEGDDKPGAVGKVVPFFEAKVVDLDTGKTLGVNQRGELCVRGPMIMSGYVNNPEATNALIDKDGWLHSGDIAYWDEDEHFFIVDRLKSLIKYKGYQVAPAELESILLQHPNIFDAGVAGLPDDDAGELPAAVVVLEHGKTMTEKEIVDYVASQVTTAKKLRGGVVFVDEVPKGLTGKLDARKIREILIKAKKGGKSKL
FLuc stim CS = FLuc activators, initial screening, artefact control for FLuc-dependent activation tests, biochemical, ATPlite luminescence; activation factor at 10 µM; 200,000 tested, under 10 active; ATPlite luciferase biochemical, 10 min; 0 = ATP-free wells, 1 = DMSO control; AID 1027, 2008; Luciferin 4-monooxygenase (Photinus pyralis), P08659;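 active means luciferase activation factor, scaled between plate controls, of at least 2 with compound at 10 µM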
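Material: Luciferase/luciferin reagent mix; Doses: test compounds dosed from 2 mM stocks in 100% DMSO; Schedule: 10 min incubation after luciferase reagent addition, room temperature; Measured by: luminescence from luciferase reaction; Read-out: luminescence gain marking luciferase activators.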
TRAIL sens C8 = viability loss with TRAIL in NB7+C8 cells, primary screen, TRAIL sensitizer project, cell-based, ATPlite luminescence; 360,000 compounds, 1% hits; inhibition (viability loss, TRAIL sensitization), % at 10 µM;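 active means compounds causing at least 50% loss of cell viability in the single-dose screen, relative to plate controls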
PPC-1+TRAIL kill = compounds killing PPC-1 cancer cells with TRAIL present, primary screen, TRAIL potentiator project, ATPLite luminescence, uHTS. PPC-1 cells + TRAIL, ATPLite viability luminescence. cell killing (% activity), % at 4 µM or 5 µM. AID 1443, 2008. 220,000 compounds, 0.41% hits;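 active means cell killing above 50% in the first pass at 4 µM, then a duplicate retest at 5 µM averaging 50% or more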;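 further: plate controls were cells with TRAIL plus DMSO for no effect and medium-only wells lacking cells for full effect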
An asterisk follows results filed as active; / = no result shown; ! = not active in a repeat.

SMILES | FLuc inh counter | FLuc stim CS | TRAIL sens C8 | PPC-1+TRAIL kill
O=C(NN=Cc1ccccc1O)c1cccc([N+](=O)[O-])c1 | / | / | 10.1 | /
CCOC(=O)c1sc(NC(=O)Nc2ccccc2F)nc1C | 84.3* | 0.2 | 76.9* | 53.7*
CC(=O)Oc1ccccc1C(=O)OCCN=C1NS(=O)(=O)c2ccccc21 | / | / | 1.9 | /
CN(CC(=O)Nc1ccc(Cl)c(Cl)c1)C1CCCCC1 | / | / | 4.9 | /
N#C/C(=C\c1ccc2c(c1)OCO2)C(N)=S | / | / | 0.6 | 12.7
CN(C)c1ccc(C=Cc2cnccn2)cc1 | / | / | 79.8* | /
CN(CC(=O)NCc1ccc2c(c1)OCO2)S(=O)(=O)c1ccc(F)cc1 | / | / | -2.8 | /
O=C1c2cccc3cccc(c23)C(=O)N1OS(=O)(=O)c1ccccc1 | 59.2* | 0.4 | 12.2 | 6.6
Cc1cc(=O)[nH]c(SCC(=O)Nc2cc(S(=O)(=O)N3CCCC3)ccc2Cl)n1 | / | / | -0.7 | 16.0
Cc1ccc(C(=O)O/N=C/c2ccc3c(c2)OCO3)cc1 | 58.8* | 0.4 | -6.8 | 3.3
CCN1CCCC1CNC(=O)c1ccc2c(c1)NC(=O)/C(=C\c1ccc(C)cc1)S2 (configuration not stated) | / | / | 78.7* | /
c1ccc2oc(C3=NNC(=NC4CC4)SC3)cc2c1 | 78.7* | 0.2 | 34.0 | 15.2
O=C(NNC(=O)c1ccccc1[N+](=O)[O-])c1csc(N2CCOCC2)n1 | / | / | -5.2 | /
Cc1cccc(NC(=S)NC(=O)C(c2ccccc2)c2ccccc2)n1 | / | / | -13.4 | /
O=S(=O)(c1ccc(F)c(F)c1)N1CCN(CCc2ccccc2)CC1 | / | / | 3.2 | /
Cc1ccc(N/N=C(\C#N)C(=N)N2CCCCCC2)cc1 | 51.2* | 0.5 | 31.2 | 41.8
O=C(Nc1ccccc1)c1cn2ccccc2n1 | / | / | 58.4* | 48.4
Clc1cccc(CSc2ccc(-c3ccco3)nn2)c1 | 11.3 | 0.9 | 6.2 | 24.8
CCO[C@H]1OC(C(N)=O)=C[C@@H](C2CCCCC2)[C@@H]1CCCO | -6.3 | 1.1 | -0.8 | 13.2
O=C1C2C3C=CC(CC3)C2C(=O)N1/N=C/c1c[nH]c2ccccc12 (configuration not stated) | 51.6* | 0.5 | 3.1 | 25.1
CCOc1cc(/C=N\NC(=O)CC(=O)NCCc2ccccc2)ccc1O | -6.0 | 1.1 | 2.8 | 8.2
O=C(NC(=S)Nc1nc2ccccc2s1)c1cccs1 | 90.4* | 0.1 | 83.8* | 13.2
O=C(Nc1nncs1)C1COc2ccccc2O1 (configuration not stated) | -1.0 | 1 | 1.9 | 11.9
Cc1ccc(N/N=C/c2c(O)cc(C)oc2=O)cc1 | 68.1* | 0.3 | 5.0 | -9.6
c1coc(CNc2nc(-c3ccncc3)cs2)c1 | 10.6 | 0.9 | -17.4 | 24.6
SMILES | FLuc inh counter | FLuc stim CS | TRAIL sens C8 | PPC-1+TRAIL kill
COC(=O)[C@]12CCCCC=C1N(CCC1=CCCCC1)C(=O)[C@H](CC(=O)NCC13CC4CC(CC(C4)C1)C3)C2 | / | / | 1.8 | /
O=C(NCCc1ccccc1)c1ccncc1 | -4.7 | 1 | / | 16.3
O=C(/C=C/c1ccc(O)cc1)c1ccccc1 | / | / | 11.5 | 3.7
Cc1ccc(NC(=S)Nc2cccc3cnccc23)cc1 | 4.1 | 1 | 2.9 | 27.0
COC(=O)CSc1ccc(-c2nc3ccc(C)cc3[nH]2)cn1 | 61.3* | 0.4 | 10.4 | 24.4
O=C(Nc1ccccc1O)c1ccc(NC(=O)C2CC2)cc1 | / | / | 14.2 | /
CC(c1ccccc1)N1CC(C(=O)N2CCCC(C(N)=O)C2)CC1=O (configuration not stated) | / | / | 4.3 | /
CCc1ccc(NC(=O)c2cc(C)on2)cc1 | 61.2* | 0.4 | 26.2 | 17.0
c1ccc(CSc2ccc(-c3ccccn3)nn2)cc1 | 57.8* | 0.4 | 41.8 | 16.5
NC(=O)N/N=C/c1ccc(-c2cccc(C(F)(F)F)c2)o1 | -1.8 | 1 | -9.4 | 1.6
CC1CN(Cc2ccccc2)c2ccccc2NC1=S (configuration not stated) | 0.9 | 1 | 1.2 | 51.6*
COc1cccc2c1OCC(C(=O)OCc1cccnc1)=C2 | -2.7 | 1 | 7.7 | 9.2
N/C(Cc1ccc(Cl)cc1)=N\OC(=O)c1ccc2ccccc2c1 | -0.1 | 1 | 95.0* | 5.7
Cc1cc(S(=O)(=O)Nc2ccc(C(=O)NCc3ccncc3)cc2)ccc1F | / | / | -11.9 | /
O=C(Nc1ccc2c(c1)CCC2)c1cc2ccccc2o1 | 53.9* | 0.5 | 28.8 | -6.4
CCC(C)c1ccc2oc(-c3ccc(NC(=O)Cn4cnc5c(=O)n(C)c(=O)n(C)c54)cc3)nc2c1 (configuration not stated) | 1.5 | 1 | 79.7* | 14.6
O=C(/C=C/Nc1ccccc1C(=O)O)c1cccs1 | 64.7* | 0.4 | -3.1 | 8.7
COc1ccc(C(=O)Nc2cccc(-c3ccc(N4CCOCC4)nn3)c2)cc1OC | / | / | 64.0* | /
COc1ccc2c(=O)c(-c3ccccc3)coc2c1 | 69.6* | 0.3 | 40.7 | 32.8
Clc1ccc(-c2cn3cc(Br)ccc3n2)cc1Cl | 53.4* | 0.5 | 35.6 | 31.7
O=C(/C=C/c1ccco1)Nc1scc(-c2ccccc2)c1C(=O)O | / | / | 54.3* | 48.0
CC1=CN2C(=N)/C(=C/c3ccc(C)o3)C(=O)N=C2S1 | 80.1* | 0.2 | 53.5* | 25.9
Cc1ccc(CNC(=O)CN2C(=O)C3(OCCCO3)c3ccccc32)cc1 | -3.2 | 1 | 9.4 | 17.5
Cc1cc2nc(-c3ccc(SCC(=O)Nc4ccc(S(=O)(=O)NC5CC5)cc4)nc3)[nH]c2cc1C | 86.3* | 0.1 | 83.9* | 51.6*
CN(CCCn1ccc(NC(=O)OCc2ccccc2)nc1=O)Cc1ccco1 | / | / | -14.0 | /
SMILES | FLuc inh counter | FLuc stim CS | TRAIL sens C8 | PPC-1+TRAIL kill
COC(=O)N/N=C/c1cc(Br)ccc1O | 0.2 | 1 | 1.4 | -4.9
COc1ccc(Oc2c(Cl)cnn(-c3ccc(Cl)c(Cl)c3)c2=O)cc1 | -3.8 | 1 | 88.7* | 8.7
Cc1nc2c(C(=O)Nc3ccc(N4CCCC(O)C4)cc3)snc2c(=O)[nH]1 (configuration not stated) | / | / | 20.2 | -3.7
C#CCSc1nnc(-c2c[nH]c3ccccc23)n1C | -3.2 | 1 | -3.6 | 13.7
CC(C)C[C@H]1CNC(=S)N1C[C@H]1CCCN1C[C@H](Cc1ccccc1)N1C[C@H](Cc2ccc(O)cc2)N(CC2CCCCC2)C1=S | / | / | 67.8* | /
COCCCNC(=O)c1cccc2c(-c3ccnn3C)coc12 | / | / | -9.7 | /
CCOc1ccccc1C(=O)Nc1cccc(-c2ccc(N3CCOCC3)nn2)c1 | / | / | 48.4 | /
C#CCSc1nnc(-c2sc(-c3ccccc3)nc2C)n1C | -0.6 | 1 | 80.5* | -3.7
N/C(Cc1ccc(Cl)cc1)=N\OC(=O)CCc1ccccc1 | / | / | -7.5 | /
Cc1ccc(C)n1-c1ccc(C(=O)NN)cc1 | 3.9 | 1 | 6.4 | -2.2
COc1ccc(OCC(=O)Nc2cccc(OC)c2)cc1 | 14.6 | 0.9 | -1.8 | 26.8
CCN1CCN(C2=C(NS(=O)(=O)c3ccc(NC(C)=O)cc3)C(=O)c3ccccc3C2=O)CC1 | / | / | 36.6 | /
CC(=C/c1ccccc1)/C=N/NC(=O)c1cnccn1 | 74.3* | 0.3 | 44.8 | 24.6
CCNC(=S)NNC(=O)c1csc2c1CCC(C)C2 (configuration not stated) | -1.6 | 1 | -9.9 | 17.3
